In ChEMBL document CHEMBL4422700, “Trichothecenes from a Soil-Derived Trichoderma brevicompactum” (J Nat Prod, 2019):
Values after ≈ are worked out from the molar mass of the structure shown. Active and inactive are the calls of the source. The calls are words filed in the database; no cut-off is given here.

Key:
Vero = experiment: Cytotoxicity against African green monkey Vero cells assessed as reduction in cell viability by resazurin microplate assay; type: cell-based, Chlorocebus sabaeus
Method in brief: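 Vero (African green monkey kidney fibroblast) cells, run in triplicate. Ellipticine served as positive control.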

KB = experiment: Cytotoxicity against human KB cells assessed as reduction in cell viability by resazurin microplate assay; type: functional, cell-based
Method in brief: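 KB cells tested by resazurin microplate assay. Ellipticine served as positive control.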

Nannizzia gypsea = experiment: Antifungal activity against Microsporum gypseum by colorimetric broth microdilution method; type: functional
Plasmodium falciparum = experiment: Antimalarial activity against multidrug-resistant Plasmodium falciparum K1 infected in erythrocytes assessed as reduction in [3H]-hypoxanthine incorporation incubated for 24 hrs before [3H]-hypoxanthine addition and measured after 24 hrs by microplate scintillation counting based microculture radioisotope technique; type: functional, organism-based
Method in brief: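 Ring-stage K1 culture in RPMI-1640 at 1.5% erythrocyte suspension and 1% parasitaemia, exposed to test solution at 37 °C under CO2 for 24 h. 3H-hypoxanthine (0.5 μCi per well) was then added and incubation continued 24 h. Incorporation was read by scintillation counting; % growth = CPM treated/CPM untreated × 100. Dihydroartemisinin served as standard.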

Cryptococcus neoformans = experiment: Antifungal activity against flucytosine-resistant, Cryptococcus neoformans ATCC 90113 by colorimetric broth microdilution method; type: functional
Candida albicans = experiment: Antifungal activity against Candida albicans NCPF3153 by colorimetric broth microdilution method; type: functional
[1] = Plasmodium falciparum, K1, read-out: IC50

Row | Structure (SMILES) | IC50 (Vero; vero) [µM] | IC50 (KB; kb) [µM] | MIC (Nannizzia gypsea) | MIC (Cryptococcus neoformans) | MIC (Candida albicans) | IC50 (Plasmodium falciparum; read-out: IC50) [µM] | other results
1 | CC(=O)O[C@@H]1C[C@H]2O[C@@H]3C[C@H](CO)CC[C@]3(C)[C@]1(C)[C@]21CO1 | 45.9 | 116 | inactive | inactive | inactive | – | IC50 (Plasmodium falciparum): Not Active
2 | C[C@@H]1[C@H](O)[C@@H](C)/C=C/C=C/C=C/C=C/C=C/C=C/C=C/[C@H](O[C@@H]2O[C@H](C)[C@@H](O)[C@H](N)[C@@H]2O)C[C@@H]2O[C@](O)(C[C@@H](O)C[C@@H](O)[C@H](O)CC[C@@H](O)C[C@@H](O)CC(=O)O[C@H]1C)C[C@H](O)[C@H]2C(=O)O [AMPHOTERICIN B] | – | – | – | 0.25 µg/mL (≈ 0.271 µM) | 0.5 µg/mL (≈ 0.541 µM) | – | –
3 | CC(=O)O[C@@H]1C[C@H]2O[C@@H]3C=C(C)CC[C@]3(C)[C@]1(C)[C@]21CO1 | 0.4 | 2.4 | – | – | – | 0.1 | –
4 | CC(=O)O[C@@H]1C[C@H]2O[C@@H]3C=C(C=O)CC[C@]3(C)[C@]1(C)[C@]21CO1 | 9.9 | 3.7 | inactive | – | – | 9.6 | –
5 | Cc1c2ccncc2c(C)c2c1[nH]c1ccccc12 [ELLIPTECINE] | – | – | – | – | – | – | IC50 (Vero; Chlorocebus sabaeus, Vero): 4.1 µM
6 | C[C@H]1C(O)O[C@@H]2O[C@@]3(C)CC[C@H]4[C@H](C)CCC1C24OO3 (some centres not stated) | – | – | – | – | – | – | IC50 (Plasmodium falciparum; [1]): 0.0022 µM
7 | CC(=O)O[C@@H]1C[C@H]2O[C@@H]3C=C(CO)CC[C@]3(C)[C@]1(C)[C@]21CO1 | 7.8 | 20.6 | inactive | – | – | 8.8 | –
8 | CC1=C[C@]23O[C@@H]4C[C@@H](O)[C@](C)([C@@]2(C)CC1)[C@]4(CO)O3 | – | – | inactive | 16 µg/mL (≈ 60.1 µM) | 16 µg/mL (≈ 60.1 µM) | – | IC50 (Vero; Chlorocebus sabaeus, Vero): 15.3 µM; IC50 (KB; Homo sapiens, KB): 44.7 µM; IC50 (Plasmodium falciparum; [1]): 7.4 µM
9 | CC1=C[C@H]2O[C@@H]3C[C@@H](O)[C@](C)([C@@]2(C)CC1)[C@]31CO1 [TRICHODERMOL] | 6.9 | 16.1 | inactive | – | – | 7.1 | –
10 | Clc1ccc(COC(Cn2ccnc2)c2ccc(Cl)cc2Cl)c(Cl)c1 (configuration not stated) [MICONAZOLE] | – | – | 1 µg/mL (≈ 2.4 µM) | – | – | – | –
